System: MS2 coat protein
Experiment: apparent Kd, MS2 coat protein; higher = weaker binding; RNA-MaP array; FMN 200 µM where present
Summary of the method: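 The apparent Kd comes from binding curves fitted cluster by cluster, filtered, and summarised as a median. Those curves followed SNAP-549-labelled MS2 coat protein from 0.7 or 1.5 nM, doubling to 3 µM, on Illumina sequencing-chip clusters where stalled E. coli RNA polymerase had transcribed the designs, without and then with constant ligand. The buffer was 100 mM Tris-HCl pH 7.5, 80 mM KCl, 4 mM MgCl2, BSA, DTT, yeast tRNA and Tween-20, and green signal was normalised to red-channel RNA signal and control-cluster median Fmax.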

[1] = designed as: ON switch for flavin mononucleotide, no ligand
[2] = ligand present: flavin mononucleotide, designed as: ON switch for flavin mononucleotide
[3] = designed as: OFF switch for flavin mononucleotide, no ligand
[4] = ligand present: flavin mononucleotide, designed as: OFF switch for flavin mononucleotide

| Sequence | apparent Kd [1] [nM] | apparent Kd [2] [nM] | apparent Kd [3] [nM] | apparent Kd [4] [nM] |
| --- | --- | --- | --- | --- |
| CGUACACAUGAGGAUCACCCAUGUCAGAUUUGGUCAGGAUAUGGGCGGCAUCCGCUAUAGCCAGAAGGGACUGUUG | 173 | 204 |  |  |
| CUUUUUUUUGUGAGGAUAUACUGUUAUUAAAGUUAGUAGAAGGUACAUGAGGAUCACCCAUGUUAAUUACUCUA |  |  | 14.1 | 14.9 |
| UUCGUGUAAGGAUAUACGACUCAUCCCAAUGGGACGAGCACGUAGAAGGUACAUGAGGAUCACCCAUGUGCUCC |  |  | 27.1 | 155 |
| GCAACGCCUGACAUGAGGAUCACCCAUGUUAGAUUGUUAUGUCAGGAUAUUGUCUCGAAACGAGACGAGAAGGGAUAUGUUGCU | 1110 | 39 |  |  |
| AAUUACAUGUAGAAGGUACUUAAUUAAGUGUUGUAAGGAUAUACCAAUUUAUUAGAUUUAAAGAUACAUGAGGAUCACCCAUGU | 12.1 | 9.76 |  |  |
| GACUUGUCAGGAUAUCUUACAUAAACAUCGUAGUUACAAUUGGAGAAGGGACAUGAGGAUCACCCAUGUUUGCG |  |  | 25.1 | 29.3 |
| GCCAGUUAUGUAGGAUAUGCGAGGCGAGCCUGAGCAGAAGGACAUGAGGAUCACCCAUGUAUUGCGGUUUGAGUACUGAUCGCU |  |  | 38.1 | 215 |
| AAAAAGGCAGGAUAUACAUGAGGAUCACCCAUGUAAAGAAAAGAAAGAUCCAAAGAAAGUAGAAGGGCCAAAAA |  |  | 74.8 | 286 |
| CCGUUACAUGAGGAUCACCCAUGUGAGGAUAUCGAUGUAACUAGCAGCGUGCGGGACUCGAGAAGGCACUUGGC |  |  | 104 | 75.2 |
| CUGAUGUAAGGAUAUGUGUAGAAAUCAAAUCGGAUAUUCUAACAGAAGGUACAUGAGGAUCACCCAUGUGAGAA |  |  | 39.7 | 71.2 |
| UAGAUGGGAGGAUAUGCAUAGAUACAGAUUCGUGUAGUGCUACAUGAGGAUCACCCAUGUAGAAGGCCCGUCUU |  |  | 14.8 | 37.6 |
| GCAUACAUUCGAGGAUAUCGGUGAACAAAUUAACGAGAAGGCGAUAUAAUUUUUAAACUUAUAGACAUGAGGAUCACCCAUGUA | 23.7 | 20.6 |  |  |
| AAAUUUAACGAAGGAUAUGCUGACAUGAGGAUCACCCAUGUGUGCUUUGUGUUGCUGAAACGGGAGCAGAAGGUCGUAUACAUA |  |  | 82.5 | 82.5 |
| CAUUGCGAAGGAUAUACAUGAGGAUCACCCAUGUGUUUCCUCACGCACGGGAGUAGCGGUAGAAGGUCGCAGAA |  |  | 14.7 | 29.4 |
| UUUUAACAUGAGGAUCACCCAUGUGAGGAUAUCGAAAUUUAUAUUAAUAUUAUUUUAACGAGAAGGCACAUUUU |  |  | 76.7 | 84.2 |
| GCGAAGAACGAGAAGGCCACUACAUGAGGAUCACCCAUGUCGUGGAGUAUUGGAGGAUAUCGUUCGGCGUCUCAUGAGGACAUA |  |  | 4.95 | 5.22 |
| ACUGGUCGAGGAUAUACAAUCGUGCUUCGGCACGUAAGAUCACAUGAGGAUCACCCAUGUAGAAGGCGACCAGU |  |  | 60.3 | 743 |
| GGGCUGUCAGGAUAUGCUAGUGCUAGUGAAAGCUAGUGCUAGUAGAAGGGACAUGAGGAUCACCCAUGUGGCCC |  |  | 31.4 | 30.9 |
| GCGUCAGAAUUAAUUGUGACAUACAGAAGGCAAAAGUUAAGAUCAGACAUGAGGAUCACCCAUGUUGAGGAUAUGUAGAGAAUC |  |  | 10.4 | 8.72 |
| AAAAAGUGAGGAUAUACAUGAGGAUCACCCAUGUGAAAUCGGAAAAAAAACGAAAAAAGUAGAAGGCACAAAAA |  |  | 25.3 | 24.5 |
| AGCUGUGGCCGAGGAUAUACAUCCUUUAUAAAACCGAAAUAUAAUCGGACAUGAGGAUCACCCAUGUAGAAGGCGGUCUCAGCA |  |  | 51.4 | 702 |
| GCAGCUAUUAUUAUACAUGAGGAUCACCCAUGUUACAUGUGUAAGGAUAUUGAUGUUUAUAUAAUCAAGAAGGUACGAAGCUGC | 11.6 | 7.15 |  |  |
| AAUUACAUGUAGAAGGUACUUAAUUAAGUGUUGUAAGGAUAUACCAAUUUAUUAGUUUUAAAGAUACAUGAGGAUCACCCAUGU | 10.6 | 9.2 |  |  |

— the EternaBench riboswitch data
